Experimental data published in ChEMBL document CHEMBL1147648, “Substituted coumarins as potent 5-lipoxygenase inhibitors” (Bioorg Med Chem Lett, 2006).
pIC50: −log10 of the molar value.

Assays:
[1] = target: T1, Polyunsaturated fatty acid 5-lipoxygenase (Homo sapiens, UniProt P09917); experiment: Inhibition of LTB4 production in calcium ionophore A-23187-stimulated human polymorphonuclear leukocyte; format: functional
T1 sequence (P09917 whole entry): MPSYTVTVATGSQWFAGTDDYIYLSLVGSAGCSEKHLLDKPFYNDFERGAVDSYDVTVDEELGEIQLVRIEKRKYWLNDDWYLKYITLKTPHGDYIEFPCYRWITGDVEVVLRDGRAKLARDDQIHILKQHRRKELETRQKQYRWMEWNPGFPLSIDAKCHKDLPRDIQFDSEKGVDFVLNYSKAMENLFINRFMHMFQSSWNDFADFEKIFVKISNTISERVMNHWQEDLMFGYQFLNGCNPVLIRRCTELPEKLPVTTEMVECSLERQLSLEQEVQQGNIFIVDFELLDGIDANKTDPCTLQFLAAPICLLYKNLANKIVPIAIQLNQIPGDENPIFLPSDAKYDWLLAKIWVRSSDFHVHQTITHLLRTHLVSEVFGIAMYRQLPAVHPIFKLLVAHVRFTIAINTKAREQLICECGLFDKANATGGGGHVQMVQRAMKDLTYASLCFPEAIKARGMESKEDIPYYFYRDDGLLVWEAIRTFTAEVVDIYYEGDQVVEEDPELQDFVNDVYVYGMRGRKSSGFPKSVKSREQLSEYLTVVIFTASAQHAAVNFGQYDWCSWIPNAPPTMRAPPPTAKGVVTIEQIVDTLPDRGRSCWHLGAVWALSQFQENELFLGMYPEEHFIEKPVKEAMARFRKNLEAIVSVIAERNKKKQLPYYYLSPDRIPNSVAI

[2] = target: T1, Polyunsaturated fatty acid 5-lipoxygenase; experiment: Inhibition of human 5-LO
[3] = target: T1, Polyunsaturated fatty acid 5-lipoxygenase; experiment: Inhibition of LTB4 production in calcium ionophore A-23187-stimulated human whole blood; format: functional, tissue-based
[4] = Oral bioavailability in squirrel monkey at 10 mg/kg, po; format: ADME, organism-based, Saimiri sciureus; conditions: in vivo
[5] = target: T2, Polyunsaturated fatty acid 5-lipoxygenase (Rattus norvegicus) (UniProt P12527); experiment: Activity against carrageenan-induced inflammation in orally dosed rat pleural cavity assessed as inhibition of LTB4 biosynthesis after 2 hrs; format: functional, organism-based
T2 sequence (whole entry): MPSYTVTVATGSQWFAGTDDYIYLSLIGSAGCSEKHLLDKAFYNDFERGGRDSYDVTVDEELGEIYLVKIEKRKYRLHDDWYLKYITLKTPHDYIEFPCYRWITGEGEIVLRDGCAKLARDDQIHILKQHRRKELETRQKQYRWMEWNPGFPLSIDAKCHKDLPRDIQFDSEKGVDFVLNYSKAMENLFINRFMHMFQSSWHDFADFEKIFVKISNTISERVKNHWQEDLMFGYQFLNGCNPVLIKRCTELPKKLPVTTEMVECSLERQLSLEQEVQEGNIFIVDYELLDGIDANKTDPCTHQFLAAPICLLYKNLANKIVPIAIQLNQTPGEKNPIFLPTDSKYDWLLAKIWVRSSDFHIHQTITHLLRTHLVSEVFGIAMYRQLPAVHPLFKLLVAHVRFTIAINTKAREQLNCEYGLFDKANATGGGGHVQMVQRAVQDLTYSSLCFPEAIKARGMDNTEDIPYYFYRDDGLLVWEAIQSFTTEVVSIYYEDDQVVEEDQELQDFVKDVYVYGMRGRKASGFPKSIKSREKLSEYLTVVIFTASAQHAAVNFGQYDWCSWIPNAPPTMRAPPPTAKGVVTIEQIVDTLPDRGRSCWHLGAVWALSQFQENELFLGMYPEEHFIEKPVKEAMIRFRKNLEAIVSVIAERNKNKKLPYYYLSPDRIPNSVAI

[6] = Oral bioavailability in rat at 20 mg/kg, po; format: ADME, organism-based; conditions: in vivo
Method in brief: (§1)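 Rats dosed orally at 20 mg/kg in 0.5% methocel, given as the water-soluble sodium salt of the hydroxy-acid precursor that cyclizes to the coumarin.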

[7] = Cmax in squirrel monkey at 10 mg/kg, po after 2 hrs; format: ADME, organism-based, Saimiri sciureus; parameters: dose 10 mg/kg, route oral; conditions: in vivo
[8] = Cmax in rat at 20 mg/kg, po; format: ADME, organism-based; parameters: dose 20 mg/kg, route oral; conditions: in vivo; method in brief: as §1
Rattus norvegicus = experiment: Oral absorption in rat at 20 mg/kg, po; format: ADME, organism-based; parameters: dose 20 mg/kg, route oral; conditions: in vivo; method in brief: as §1

Row | SMILES | pIC50 [1] | pIC50 [2] | pIC50 [3] | also measured
1 | O=c1cc(-c2ccoc2)c2ccc(COc3cc(F)cc([C@]4(O)C[C@H]5CO[C@@H](C4)O5)c3)cc2o1 | 8.52 | 6.70 | 7.32 | –
2 | O=c1cc(-c2ccc(F)cc2)c2ccc(COc3cc(F)cc(C(O)(C(F)(F)F)C(F)(F)F)c3)cc2o1 | 8.72 | 7.26 | 6.82 | –
3 | O=C([O-])/C=C(/c1ccc(F)cc1)c1ccc(Sc2cc(F)cc(C(O)(C(F)(F)F)C(F)(F)F)c2)cc1[O-].[Na+].[Na+] | – | – | – | bioavailability [4]: 30%; ED50 [5]: 1.6 mg/kg; bioavailability [6]: 100%; Cmax [7]: 1.2 µM; Cmax [8]: 16 µM
4 | O=c1cc(-c2ccc(F)cc2)c2ccc(Sc3cc(F)cc(C(O)(C(F)(F)F)C(F)(F)F)c3)cc2o1 | – | – | – | Fa (Rattus norvegicus): Not Active

Now from value to compound, other results behind:

Row | pIC50 [1] | pIC50 [2] | pIC50 [3] | SMILES | also measured
5 | 9.10 | 8.05 | 7.28 | O=c1cc(-c2ccoc2)c2ccc(Sc3cc(F)cc(C(O)(C(F)(F)F)C(F)(F)F)c3)cc2o1 | –
6 | 9.30 | 7.59 | 7.06 | O=c1cc(-c2ccccc2)c2ccc(Sc3cc(F)cc(C(O)(C(F)(F)F)C(F)(F)F)c3)cc2o1 | –
